Hits are enriched below; roughly 3.3% of the tested compounds scored in any of these assays.
CendR NRP1 mod: modulators of CendR peptide binding to NRP-1, primary screen, biochemical, fluorescence polarization, uHTS. Neuropilin-1 (Homo sapiens), O14786. FAM-RPARPAR peptide binding to NRP-1. inhibition, % at 25 µM. 360,000 tested, 0.85% active. AID 602438, 2012;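 active = inhibition or corrected inhibition above about 18%, plus a signal ratio from 0.5 to 1.5, limit read from the data, passing the limit was not always enough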
Granule exo inh: LAMP-1 surface exposure blockers, TALL-104 cells – cell-based, flow cytometry, MLPCN library, primary screen | inhibition, % at 10 µM | 360,000 tested, 0.66% active | TALL-104 LAMP-1 surface exposure; cells stimulated with thapsigargin and PMA;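 active = inhibition above about 55%, limit read from the data; inconclusive = no clear call, values can overlap the other calls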
ATG4B inh: ATG4B protease inhibitors, primary screen, biochemical, fluorescence, uHTS; ATG4B cleavage of LC3-PLA2, NBD-HPC fluorescence, 1 h; inhibition, % at 8.33 µM; 340,000 tested, 0.51% active; AID 504462, 2011; in the data active = inhibition above about 40%
Arrestin-AP2 inh: inhibitors of beta-arrestin/AP2 binding, primary screen, biochemical, GPCR trafficking, flow cytometry | beta-arrestin 1 C-terminal peptide binding to AP2 beta2-adaptin appendage (human) | FITC-arrestin peptide / GST-AP2 beads; AP2 beta2 appendage carries R879A mutation | inhibition, % at 10 µM | 340,000 tested, 0.31% active | AID 504490, 2011;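 active = inhibition above a set limit, near 3 SD of compounds lacking own fluorescence, cut at about 54% in these data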
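test system = AP2 appendage R879A on GSH beads | buffer or medium = PBS plus Tween 20 (0.05%) and BSA (0.1%) | incubation = 12 min plus 1 h, RT | detection = bead flow cytometry, FITC channel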
ABCB6 inh MLPCN: ABCB6 transporter inhibitors, primary screen, K562-ABCB6 cells, flow cytometry, MLPCN library. K562-ABCB6 porphyrin accumulation, 1 h; active compounds read low. AID 602162, 2011. fluorescence ratio to DMSO, % at 10 µM. 360,000 tested, 0.19% active;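 active = fluorescence ratio to DMSO below 75%, the collection mean minus 3 SD; inconclusive = too few cells collected in the well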;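 also: signal is porphyrin accumulated inside mitochondria; lower ratio means ABCB6 inhibition with less porphyrin fluorescence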
Target sequence (Q9NP58 whole entry, looked up): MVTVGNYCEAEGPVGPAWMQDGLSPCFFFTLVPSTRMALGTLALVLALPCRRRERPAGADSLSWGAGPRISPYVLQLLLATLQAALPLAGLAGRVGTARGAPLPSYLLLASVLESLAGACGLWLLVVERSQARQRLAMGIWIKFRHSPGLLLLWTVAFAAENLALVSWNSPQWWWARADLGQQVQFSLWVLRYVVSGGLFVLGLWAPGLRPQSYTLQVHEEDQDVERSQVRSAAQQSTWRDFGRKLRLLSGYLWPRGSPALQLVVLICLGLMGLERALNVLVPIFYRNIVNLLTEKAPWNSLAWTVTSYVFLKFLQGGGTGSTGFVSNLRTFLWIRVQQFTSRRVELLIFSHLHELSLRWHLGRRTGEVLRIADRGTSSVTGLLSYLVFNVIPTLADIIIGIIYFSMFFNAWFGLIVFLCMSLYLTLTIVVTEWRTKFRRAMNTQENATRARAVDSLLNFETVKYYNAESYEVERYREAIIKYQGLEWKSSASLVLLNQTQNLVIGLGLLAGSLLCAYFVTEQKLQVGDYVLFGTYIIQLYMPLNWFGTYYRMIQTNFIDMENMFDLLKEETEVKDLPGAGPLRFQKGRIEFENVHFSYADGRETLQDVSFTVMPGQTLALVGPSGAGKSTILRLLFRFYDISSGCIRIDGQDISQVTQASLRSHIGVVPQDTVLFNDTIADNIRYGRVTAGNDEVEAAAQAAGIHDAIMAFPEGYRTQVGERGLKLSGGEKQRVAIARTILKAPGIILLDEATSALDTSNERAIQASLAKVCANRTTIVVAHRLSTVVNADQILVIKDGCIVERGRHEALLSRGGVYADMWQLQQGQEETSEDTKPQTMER
Myeloid diff MLP: induction of myeloid progenitor differentiation, primary screen, cell-based, flow cytometry, MLPCN library; ER-HoxA9 myeloid progenitors, lysozyme-GFP differentiation; calls only at 10 µM; 360,000 tested, 1% active; AID 624256, 2012;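 active = normalized GFP-positive differentiation at or above the plate's own cutoff, the solvent-only control mean plus 3 SD; inconclusive = no clear call, values can overlap the other calls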;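 also: cells exposed to compound for four days before flow analysis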
Arr AP2 CP1: inhibitors of arrestin peptide binding to AP2, confirmation, biochemical, cherry pick 1, flow cytometry beads; shares compounds with Arrestin-AP2 inh; GST-AP2 beads, FITC arrestin peptide binding; GST-fused beta2-adaptin appendage, R879A mutant; inhibition, % at 10 µM; 1,300 tested, 2% active;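 active = inhibition above a set limit, roughly 3 SD of non-fluorescent compound noise, cut at about 38% in these data; inactive = inhibition at or below that limit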;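 also: loss of bead fluorescence from 50 nM FITC arrestin peptide bound to appendage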
GST-FITC bead: GST-fluorescein capture on glutathione beads, confirmation, artefact control for arrestin-AP2 inhibitor project, biochemical, cherry pick 1, flow cytometry; shares compounds with Arrestin-AP2 inh; GST-fluorescein binding to GSH beads, fluorescence, counter-screen; inhibition, % at 10 µM; 1,300 tested, 2% active; AID 588338, 2011;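 active = inhibition above 50%, about 3 SD of the inhibition seen with non-fluorescent compounds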;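 also: fluorescein maleimide labelled GST captured on 4 micron glutathione beads; higher means more loss of bead fluorescence from quenching or blocked binding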
Large screens that a line does not name were inactive (follow-up assays come after a bar, where shown).

O=C(/C=C/c1ccc(Cl)cc1)NC(=S)Nc1ccc(CN2CCOCC2)cc1	Arrestin-AP2 inh 105 | Arr AP2 CP1 inactive | GST-FITC bead inactive
CCCOc1ccc(C(=O)CCNc2cccc(Cl)c2)cc1	Arrestin-AP2 inh 57.2 | Arr AP2 CP1 inactive | GST-FITC bead inactive
O=C(NCC1(N2CCOCC2)CCCCC1)c1cccc(S(=O)(=O)Nc2ccc(F)cc2)c1	none | Arr AP2 CP1 inactive | GST-FITC bead inactive
S=c1[nH]nc(CSCCOc2ccc(Cl)cc2Cl)o1	none
C[C@@H](NCCCn1cnc2c(OCc3ccccc3)ncnc21)c1cccc2ccccc12	Arrestin-AP2 inh 62 | Arr AP2 CP1 inactive | GST-FITC bead inactive
CN(Cc1cccc(F)c1)C(=O)c1cc(S(=O)(=O)N2CCOCC2)ccc1N1CCCC1	none | Arr AP2 CP1 inactive | GST-FITC bead inactive
CC(=O)c1cccc(NC(=O)C2Cc3c(-c4cccc(C(C)=O)c4)ccnc3O2)c1 (centres undefined)	none (no result: ATG4B inh, Arrestin-AP2 inh)
O=C(COc1ccccc1Br)NC(=O)NC1CCCC1	Arrestin-AP2 inh 55.8 | Arr AP2 CP1 inactive | GST-FITC bead inactive
Cc1ccc(N2C(=O)C(Cl)=C(Nc3c(C)n(C)n(-c4ccccc4)c3=O)C2=O)cc1	none
CCn1c(SCC(=O)NCc2ccc3c(c2)OCO3)nnc1-c1cccs1	none
Cc1ccc(S(=O)(=O)CS(=O)(=O)c2ccc(C)cc2)cc1	none
O=C(COC(=O)c1ccco1)Nc1ccc([N+](=O)[O-])cc1Cl	none
Oc1c(Cl)cc(Cl)c2cccnc12	none
CCOC(=O)C1=C(COC(=O)Cc2ccccc2)NC(=O)NC1C (centres undefined)	none | Arr AP2 CP1 inactive | GST-FITC bead inactive
CCOC(=O)C1CCN(c2cc3c(cc2NC(=O)c2ccccc2Br)n(C)c(=O)n3C)CC1	none | Arr AP2 CP1 inactive | GST-FITC bead inactive
Cc1cc(C(=O)COc2ccc3ccc(=O)oc3c2)c(C)n1Cc1cccs1	Arrestin-AP2 inh 94 | Arr AP2 CP1 inactive | GST-FITC bead inactive
O=C(CCC(=O)N1CCCCC1)Nc1ccc(Cl)c(Cl)c1	Arrestin-AP2 inh 84.8 | Arr AP2 CP1 inactive | GST-FITC bead inactive
C[C@@H](OC(=O)N1CCCCC1)[C@H]1O[C@]2(C)CCCC[C@H]1O2	none
COc1ccc(CNC(=O)CN(Cc2ccc(C)cc2)C(=O)c2csnn2)cc1	none
CCCC(=O)N1CCC1(C)C(=O)Nc1cccc(F)c1 (centres undefined)	none (no result: ATG4B inh, Arrestin-AP2 inh)
Cn1c(CN2CCN(C(=O)c3ccccc3Cl)CC2)nc2cc([N+](=O)[O-])ccc21	none
O=C(Nc1ccccn1)c1cccs1	none
Cc1cccc2cc(CN(CC3CCCO3)C(=O)c3ccco3)c(=O)[nH]c12 (centres undefined)	none
Cc1nnc(NC(=O)c2ccccc2Oc2ccccc2)s1	none
COc1ccc(CNC(=O)c2cc(S(=O)(=O)N3CCCCC3)ccc2N2CCOCC2)cc1OC	none
CCCCCN(C(=O)CN1CCC(Cc2ccccc2)CC1)c1c(N)n(CCCC)c(=O)[nH]c1=O	none
CCc1ccc(CN(C)C(=O)c2cc(S(=O)(=O)N3CCOCC3)ccc2N2CCCC2)cc1	none | Arr AP2 CP1 inactive | GST-FITC bead inactive
Cc1ccc([C@@H]2C[C@H]3[C@@H](CN2S(=O)(=O)c2ccc(C)cc2)C(=O)C[C@@H](c2ccccc2)N3S(=O)(=O)c2ccc(C)cc2)cc1	none (no result: ATG4B inh, Arrestin-AP2 inh)
Cc1cc(Nc2ccc(F)cc2)nc(N)n1	none
Cc1cccc(NS(=O)(=O)c2cccc(C(=O)NCC3(N4CCOCC4)CCCCC3)c2)c1	none | Arr AP2 CP1 inactive | GST-FITC bead inactive
Cc1cccc(OCc2nnc(SCC(=O)O)n2-c2ccccc2)c1	none
Cc1ccccc1C(=O)Nc1c(C(=O)N(CCN(C)C)Cc2ccco2)oc2ccccc12	Arrestin-AP2 inh 58 | Arr AP2 CP1 inactive | GST-FITC bead inactive
O=C(Nc1ccccc1-c1ccccc1)C1CCCN(c2ncccn2)C1 (centres undefined)	none
CCc1nn(CC(=O)NCCCN(C)Cc2ccccc2)c(=O)c2cc3sc(C)cc3n12	none
O=C(Nc1ccccc1)c1ccc(-c2ccc(F)cc2)s1	Arrestin-AP2 inh 55.0 | Arr AP2 CP1 inactive | GST-FITC bead inactive
COc1ccc(C(O)P(=O)(O)CCc2ccccc2)cc1 (centres undefined)	Arrestin-AP2 inh 62 | Arr AP2 CP1 inactive | GST-FITC bead inactive
CCOC(=O)N1CCN(S(=O)(=O)c2ccc(Cl)cc2)CC1	Arrestin-AP2 inh 66 | Arr AP2 CP1 inactive | GST-FITC bead inactive
COc1ccc(-c2csc(NC(=O)c3ccccc3Br)c2C(=O)O)cc1	none
O=C(Oc1ccc(Cl)c(Cl)c1)C1=CC=CN2CCS(=O)(=O)N=C12	none
CC(C)CC1NC(=O)N(CC(=O)Nc2cc(F)ccc2F)C1=O (centres undefined)	none
CCNC(=O)C1(C)CCN(C(=O)c2cccc(OC(F)(F)F)c2)C1 (centres undefined)	none (no result: ATG4B inh, Arrestin-AP2 inh)
CCOC(=O)c1[nH]c(C)c(C(=O)N2CCN(c3ccccc3)CC2)c1C	none
C[C@H]1CN([C@@H](C)CO)C(=O)c2cc(NC(=O)CCN3CCOCC3)ccc2O[C@H]1CN(C)C(=O)Nc1ccc(F)cc1	none (no result: Arrestin-AP2 inh)
CC(=O)C1=C(O)C(=O)N(c2ccc(S(N)(=O)=O)cc2)C1c1ccc([N+](=O)[O-])cc1 (centres undefined)	Arrestin-AP2 inh 97 | Arr AP2 CP1 inactive | GST-FITC bead inactive
CCn1c(=O)n(CC)c2cc(N3CCCC3)c(NC(=O)c3cccc(C)c3)cc21	Arrestin-AP2 inh 64 | Arr AP2 CP1 inactive | GST-FITC bead inactive

Screens: PubChem BioAssay, several laboratories
